Assay results: ChEMBL document CHEMBL1156084, “Synthesis and structure-activity relationships of pyrazolodiazepine derivatives as human P2X7 receptor antagonists” (Bioorg Med Chem Lett, 2009)

Legend:
Assay type in all cases: functional, cell-based
[1] = target: T1, P2X purinoceptor 7 (Homo sapiens) (UniProt Q99572); assay: Antagonist activity at human P2X7 receptor expressed in HEK293 cells assessed as inhibition of BzATP-induced fluorescent ethidium accumulation; conditions: concentration not given here
T1 sequence (whole entry): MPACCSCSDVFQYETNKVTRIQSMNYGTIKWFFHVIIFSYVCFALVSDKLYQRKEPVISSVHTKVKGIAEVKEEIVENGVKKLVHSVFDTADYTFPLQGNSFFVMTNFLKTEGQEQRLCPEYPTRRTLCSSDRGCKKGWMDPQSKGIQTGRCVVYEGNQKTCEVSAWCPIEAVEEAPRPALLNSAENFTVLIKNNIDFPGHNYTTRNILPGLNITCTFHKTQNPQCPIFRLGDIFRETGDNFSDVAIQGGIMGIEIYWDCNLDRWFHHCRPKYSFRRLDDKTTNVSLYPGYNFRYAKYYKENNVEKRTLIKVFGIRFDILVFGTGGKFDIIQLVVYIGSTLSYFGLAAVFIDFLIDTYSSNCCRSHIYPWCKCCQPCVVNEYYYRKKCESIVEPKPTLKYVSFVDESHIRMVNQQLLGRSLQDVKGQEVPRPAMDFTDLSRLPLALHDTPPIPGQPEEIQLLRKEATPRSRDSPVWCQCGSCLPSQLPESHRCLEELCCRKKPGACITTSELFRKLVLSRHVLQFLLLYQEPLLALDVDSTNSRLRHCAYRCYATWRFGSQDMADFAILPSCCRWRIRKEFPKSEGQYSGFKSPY
Procedure, shortened: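 Adherent HEK293 cells stably transfected with human P2X7 cDNA, resuspended at 2.5×10^6 cells/mL in HEPES buffer (mM: ethidium bromide 0.1, EDTA 1, glucose 5, HEPES 20, KCl 140; pH 7.4). Cells added to compound wells, then BzATP, and incubated 120 min at 37 °C. Ethidium uptake read by fluorescence (ex 530/20, em 590/20). IC50 is the mean from dose–response curves of at least three experiments.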

P2X purinoceptor 7 = target: T2, P2X purinoceptor 7 (Homo sapiens, UniProt Q99572); assay: Antagonist activity at human P2X7 receptor expressed in HEK293 cells assessed as inhibition of BzATP-induced fluorescent ethidium accumulation […]
T2 sequence (Q99572 whole entry): T1 sequence (whole entry)
Procedure, shortened: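 Human P2X7-expressing HEK293 cells at 2.5×10^6 cells/mL in pH 7.4 HEPES/KCl/EDTA/glucose buffer containing 0.1 mM ethidium bromide. Compound tested at 10 μM, then BzATP added, and cells held 120 min at 37 °C. Ethidium accumulation measured by fluorescence (ex 530/20, em 590/20) and expressed as % inhibition, mean ± SD of three repeats.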

[2] = target: T1, P2X purinoceptor 7 (Homo sapiens); assay: Antagonist activity at P2X7 receptor in IFN-gamma/LPS-differentiated human THP1 cells assessed as inhibition of BzATP-induced IL1-beta release at 10 uM treated 30 mins prior to BzATP addition by ELISA; conditions: THP-1
Procedure, shortened: (§1)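 THP-1 cells differentiated and primed 3 h with 25 ng/mL LPS plus 10 ng/ml IFNγ. Compound added 30 min before stimulation with 1 mM BzATP for 30 min. Supernatants cleared by centrifugation (1000 rpm, 5 min), and mature human IL-1β quantified by ELISA.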

[3] = target: T1, P2X purinoceptor 7 (Homo sapiens); assay: Antagonist activity at P2X7 receptor in IFN-gamma/LPS-differentiated human THP1 cells assessed as inhibition of BzATP-induced IL1-beta release treated 30 mins prior to BzATP addition by ELISA; conditions: THP-1; procedure, shortened: as §1

Row | SMILES | inhibition [1] | IC50 (P2X purinoceptor 7) | inhibition [2] | Activity [3]
1 | Cc1ccc(CN2C[C@H](COC(=O)c3cccc4cnccc34)NC(=O)c3nn(CCc4ccccc4)cc32)cc1 | 69% | 1180 nM | 48% | 
2 | O=C1N[C@@H](COC(=O)c2cccc3cnccc23)CNc2cn(CCc3ccccc3)nc21 | 71% | 790 nM | 44% | 
3 | Cn1cc(CN2CCC(CCn3cc4c(n3)C(=O)N[C@@H](Cc3ccccc3)CN4C(=O)C3CC3)CC2)c2ccccc21 | 39% |  |  | 
4 | Cc1cc(O)ccc1CN1C[C@@H](COC(=O)c2cn(C)c3ccccc23)NC(=O)c2nn(CCc3ccccc3)cc21 | 30% |  |  | 
5 | Cn1cc(C(=O)OC[C@H]2CN(Cc3ccc(F)cc3)c3cn(CCc4ccccc4)nc3C(=O)N2)c2ccccc21 | 39% |  |  | 
6 | Cn1cc(C(=O)OC[C@H]2CN(Cc3ccc([N+](=O)[O-])cc3)c3cn(CCc4ccccc4)nc3C(=O)N2)c2ccccc21 | 65% | 1420 nM | 41% | 
7 | O=C1N[C@@H](COC(=O)c2cccc3ccccc23)CNc2cn(CCc3ccccc3)nc21 | 46% |  |  | 
8 | Cn1cc(CN2C[C@H](COC(=O)c3cn(C)c4ccccc34)NC(=O)c3nn(CCc4ccccc4)cc32)c2ccccc21 | 68% | 1070 nM | 65% | 
9 | Cc1cc(CN2C[C@H](COC(=O)c3cccc4cnccc34)NC(=O)c3nn(CCc4ccccc4)cc32)ccc1O | 84% | 740 nM | 51% | 
10 | CN([C@@H](Cc1ccc(OS(=O)(=O)c2cccc3cnccc23)cc1)C(=O)N1CCN(c2ccccc2)CC1)S(=O)(=O)c1cccc2cnccc12 |  | 110 nM | 103% | 
11 | Cn1cc(C(=O)OC[C@H]2CN(Cc3ccccc3)c3cn(CCc4ccccc4)nc3C(=O)N2)c2ccccc21 | 94% | 310 nM | 105% | Dose-dependent effect
12 | Cc1cccc(CN2C[C@H](COC(=O)c3cccc4cnccc34)NC(=O)c3nn(CCc4ccccc4)cc32)c1 | 42% |  |  | 
13 | Cc1cc(O)ccc1CN1C[C@H](COC(=O)c2cn(C)c3ccccc23)NC(=O)c2nn(CCc3ccccc3)cc21 | 88% | 180 nM | 37% | 
14 | CC(C)(C)OC(=O)N1CCC(CCn2cc3c(n2)C(=O)N[C@@H](Cc2ccccc2)CN3C(=O)C2CC2)CC1 | 61% | 13000 nM |  | 
15 | CC(C)(C)OC(=O)N1CCC(CCn2cc3c(n2)C(=O)N[C@H](Cc2ccccc2)CN3C(=O)C2CC2)CC1 | 70% | 4310 nM |  | 
16 | O=C1N[C@@H](COC(=O)c2cccc3cnccc23)CN(Cc2ccc(F)cc2)c2cn(CCc3ccccc3)nc21 | 75% | 1280 nM | 65% | 

Row | SMILES | inhibition [1] | IC50 (P2X purinoceptor 7) | inhibition [2] | Activity [3]
17 | O=C1N[C@@H](Cc2ccccc2)CN(C(=O)C2CC2)c2cn(CCC3CCN(Cc4cccc5ncccc45)CC3)nc21 | 24% |  |  | 
18 | Cn1cc(CN2C[C@H](COC(=O)c3cccc4cnccc34)NC(=O)c3nn(CCc4ccccc4)cc32)c2ccccc21 | 33% |  |  | 
19 | O=C1N[C@@H](COC(=O)c2cccc3ccccc23)CN(Cc2ccccc2)c2cn(CCc3ccccc3)nc21 | 44% |  |  | 
20 | Cn1cc(C(=O)OC[C@H]2CN(Cc3ccc(Cl)cc3)c3cn(CCc4ccccc4)nc3C(=O)N2)c2ccccc21 | 94% | 250 nM | 55% | 
21 | COc1ccc(CN2C[C@H](COC(=O)c3cn(C)c4ccccc34)NC(=O)c3nn(CCc4ccccc4)cc32)cc1 | 29% |  |  | 
22 | O=C1N[C@@H](COC(=O)c2cccc3cnccc23)CN(Cc2ccc(Br)cc2)c2cn(CCc3ccccc3)nc21 | 38% |  |  | 
23 | Cn1cc(C(=O)OC[C@H]2CN(Cc3ccc(Br)cc3)c3cn(CCc4ccccc4)nc3C(=O)N2)c2ccccc21 | 88% | 850 nM | 50% | 
24 | O=C1N[C@@H](Cc2ccccc2)CN(C(=O)C2CC2)c2cn(CCC3CCN(Cc4cccc5cnccc45)CC3)nc21 | 27% |  |  | 
25 | O=C1N[C@@H](COC(=O)c2cccc3cnccc23)CN(Cc2ccccc2)c2cn(CCc3ccccc3)nc21 | 68% | 1450 nM | 42% | 
26 | Cn1cc(C(=O)OC[C@H]2CNc3cn(CCc4ccccc4)nc3C(=O)N2)c2ccccc21 | 43% |  |  | 
27 | Cc1cccc(CN2C[C@H](COC(=O)c3cn(C)c4ccccc34)NC(=O)c3nn(CCc4ccccc4)cc32)c1 | 46% |  |  | 
28 | O=C(OC[C@H]1CNc2cn(CCc3ccccc3)nc2C(=O)N1)c1ccccc1 | 33% |  |  | 
29 | Cn1cc(C(=O)OCC2CN(Cc3cccc4ccccc34)c3cn(CCc4ccccc4)nc3C(=O)N2)c2ccccc21 (single isomer, unassigned) | 48% |  |  | 
30 | Cn1cc(C(=O)OC[C@H]2CN(Cc3cccc(F)c3)c3cn(CCc4ccccc4)nc3C(=O)N2)c2ccccc21 | 45% |  |  | 
31 | Cc1ccc(CN2C[C@H](COC(=O)c3cn(C)c4ccccc34)NC(=O)c3nn(CCc4ccccc4)cc32)cc1 | 87% | 520 nM | 38% | 
32 | O=C1N[C@@H](Cc2ccccc2)CN(C(=O)C2CC2)c2cn(CCC3CCNCC3)nc21 | 13% |  |  | 
